Calls of active or inactive are those of the source. The calls are words filed in the database; no cut-off is given here.

The text below walks through data of ChEMBL document CHEMBL5653617, “Inhibition of BRD4 attenuates tumor cell self-renewal and suppresses stem cell signaling in MYC driven medulloblastoma” (Oncotarget, 2014).

In one assay the test system is Medulloblastoma cell. Nature of the assay: Induction of cell cycle arrest in patient-derived Medulloblastoma cells assessed as accumulation of cells at G1 phase at 300 nM. Conditions: Homo sapiens. Format: functional, cell-based.
In assay [1] the test system is D283 Med. The experiment in a line: Induction of cell cycle arrest in human D283 Med cells assessed as accumulation of cells at G1 phase at 300 nM incubated for 48 hrs by flow cytometry analysis (reference value: 23.47 +/- 0.29%). It is filed as functional.
Assay [2] deals with Bromodomain-containing protein 4 (Homo sapiens) (UniProt O60885). Conditions: Daoy, dose 300.0 nM.
The target is the same in assay [3]. Particulars: D425 Med, dose 300.0 nM.
The target is the same in assay [4]. Particulars: UW228, dose 300.0 nM.
Assay [5] concerns Daoy. The experiment in a line: Antiproliferative activity in human Daoy cells assessed as inhibition of cell growth measured upto 120 hrs by xCELLigence system. It is filed as functional, cell-based. Particulars: dose 0.1-1 µM. In short, it runs like this:
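Real-time impedance growth monitoring (xCELLigence, E-Plate 96). 1000 cells/well plated, DMSO or drug at varying concentrations added 24 h later, growth recorded continuously over time.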

The subject of assay [6] is Daoy. The experiment in a line: Antitumor activity against human Daoy cells xenografted in athymic nude mice assessed as induction of senescence at 50 mg/kg, ip measured after 5 days by beta-galactosidase staining based analysis. It is filed as functional, organism-based. Particulars: time 5.0 day. In short, it runs like this:
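Daoy cells (1.0×10^7 in PBS) injected into the flank of athymic nude mice. Once tumors were palpable, drug given 50 mg/kg i.p. with DMSO as vehicle control. Animals were sacrificed after a 5-day treatment. Tumors were assessed by Ki67 IHC and by senescence-associated β-galactosidase staining.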
(A xenograft is tissue or cells of one species grown in another, often human tumour cells in immunodeficient mice.)

Assay [7] deals with Bromodomain-containing protein 4 (Homo sapiens) (UniProt O60885). Conditions: D283 Med, dose 300.0 nM.
Assay [8] relates to D458 Med. The experiment in a line: Induction of cell cycle arrest in human D458 Med cells assessed as S phase cells at 300 nM incubated for 48 hrs by flow cytometry analysis (reference value: 43.54 +/- 3.48%). It is filed as functional.
In assay [9] the test system is Daoy. The experiment in a line: Induction of senescence in human Daoy cells assessed as decrease in phosphorylated RB protein expression at 300 nM by immunoblot analysis. It is filed as functional, cell-based. In outline: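 Protein lysates prepared in RIPA buffer with protease inhibitors. Standard western blot with HRP-conjugated secondary antibodies and chemiluminescent detection.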
On the technique in general: In western blotting, separated proteins are transferred to a membrane and probed.

The subject of assay [10] is D283 Med. The experiment in a line: Inhibition of colony formation in human D283 Med cells at 100 to 300 nM incubated for 8 to 11 days by NBT staining based methyl cellulose colony growth assay. It is filed as functional, cell-based. Conditions: dose 100-300 nM, time 8-11 day. In outline: (§1)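 500 cells/well suspended in DMEM with methyl cellulose (1.3% final) containing 150 or 300 nM drug or DMSO, plated in triplicate. Colonies formed over 8–11 days, then stained with NBT (1 mg/ml) for 24 h at 37 °C. Colonies of ≥50 cells counted.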

The test system of assay [11] is Daoy. The experiment in a line: Induction of senescence in human Daoy cells assessed as increase in p21 mRNA expression at 300 nM by RT-qPCR analysis. Format: functional, cell-based. In short, it runs like this: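 Cells treated with 300 nM drug or DMSO. p16, p21 and p27 mRNA measured by TaqMan qPCR with ΔΔCt quantitation, in triplicate.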
In general terms: Real-time PCR tracks product formation cycle by cycle.

The test system of assay [12] is Daoy. The experiment in a line: In vivo inhibition of BRD4 in athymic nude mouse xenografted with human Daoy cells assessed as reduction in SOX2 protein expression in tumor at 50 mg/kg, ip measured after 5 days by immunofluorescence analysis. Format: functional, organism-based. Conditions: time 5.0 day. In outline:
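Tumors from Daoy flank xenografts in nude mice treated 50 mg/kg i.p. or DMSO vehicle for 5 days, then sacrificed. SOX2 protein detected by immunofluorescence on tumor sections.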

Assay [13] deals with D458 Med. The experiment in a line: Inhibition of colony formation in human D458 Med cells at 100 to 300 nM incubated for 8 to 11 days by NBT staining based methyl cellulose colony growth assay. Format: functional, cell-based. Conditions: dose 100-300 nM, time 8-11 day. In outline: as §1
The target of assay [14] is Bromodomain-containing protein 4 (Homo sapiens) (UniProt O60885). Conditions: Daoy, dose 300.0 nM. The source holds these as a separate data set.

In the case of `Cc1sc2c(c1C)C(c1ccc(Cl)cc1)=N[C@@H](CC(=O)OC(C)(C)C)c1nnc(C)n1-2`, the outcome with Medulloblastoma cell, in the assay on Daoy [6], in the assay with Daoy [9] and with Daoy [11] was Active. Also, the Activity with D283 Med [1] is 30.373%; in the assay on Daoy [5], “Dose-Dependent Effect”; in the assay on D458 Med [8], 26.58%. Moreover, the inhibition result (in [2]; in assay [3]; in assay [4]; in assay [7]; in the assay with D283 Med [10]; with Daoy [12]) was “Active” each time. Further, the inhibition result (in the assay on D458 Med [13]; in assay [14]) was “Active” throughout.
